Test [1] concerns the target T1, Thioredoxin reductase 3 (Homo sapiens, UniProt Q86VQ6).
T1 sequence (Q86VQ6 whole entry): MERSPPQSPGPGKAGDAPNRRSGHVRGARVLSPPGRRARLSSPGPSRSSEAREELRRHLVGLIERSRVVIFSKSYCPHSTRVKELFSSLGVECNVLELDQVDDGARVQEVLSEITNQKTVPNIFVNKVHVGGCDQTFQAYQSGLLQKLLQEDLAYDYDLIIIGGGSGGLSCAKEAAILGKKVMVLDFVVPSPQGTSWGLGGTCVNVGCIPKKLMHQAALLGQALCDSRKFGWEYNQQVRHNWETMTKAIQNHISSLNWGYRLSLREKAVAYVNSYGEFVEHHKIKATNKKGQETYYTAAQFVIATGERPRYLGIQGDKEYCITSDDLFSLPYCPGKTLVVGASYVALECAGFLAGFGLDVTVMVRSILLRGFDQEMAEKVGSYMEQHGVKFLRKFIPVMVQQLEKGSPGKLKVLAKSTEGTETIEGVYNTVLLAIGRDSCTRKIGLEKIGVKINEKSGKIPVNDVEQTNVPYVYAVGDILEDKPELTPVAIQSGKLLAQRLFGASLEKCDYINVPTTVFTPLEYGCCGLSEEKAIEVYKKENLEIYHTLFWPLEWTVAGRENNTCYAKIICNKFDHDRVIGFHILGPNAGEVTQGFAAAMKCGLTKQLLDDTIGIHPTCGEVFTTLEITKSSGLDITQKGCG
The test is described as follows: Inhibition of thioredoxin reductase in the presence of thioredoxinand insulin. The method in brief: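 Insulin reduction coupled to Trx/TrxR, final concentrations: 100 mM HEPES pH 7.2, 5 mM EDTA, 1 mM NADPH, 1.0 μM TrxR, 0.8 μM Trx, 2.5 mg/mL bovine insulin plus inhibitor. 30 min at 37 °C, stopped with 6 M guanidine HCl/50 mM Tris pH 8.0/10 mM DTNB, absorbance at 412 nm. IC50 for 50% inhibition of thionitrobenzoate formation.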

Test [2] concerns the target T1, Thioredoxin reductase 3. Kind of test: Inhibition of thioredoxin reductase. The method in brief:
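TrxR-only activity in HE buffer (100 mM HEPES pH 7.2, 5 mM EDTA) with 1.0 μM TrxR, 10 mM DTNB, 1 mM NADPH and inhibitor (final). Compound and enzyme added first, reaction started with NADPH/DTNB at 37 °C. OD 412 nm read every 10 s for initial linear rates. IC50 is 50% inhibition of thionitrobenzoate formation.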

A word on the IC50: it is the midpoint of a concentration-inhibition curve. Take `OCC1O[C@@H]2O[C@@H]3C(C[Te]c4ccccc4)O[C@H](O[C@@H]4C(CO)O[C@H](O[C@@H]5C(CO)O[C@H](O[C@@H]6C(CO)O[C@@H](O[C@@H]7C(CO)O[C@H](O[C@@H]8C(CO)O[C@H](O[C@H]1C(O)C2O)C(O)C8O)C(O)C7O)C(O)C6O)C(O)C5O)C(O)C4O)C(O)C3O` (some centres not stated): the IC50 on Thioredoxin reductase 3 [1] was 18 µM; against Thioredoxin reductase 3 [2] it was 17.8 µM.

The values are drawn from BindingDB's records for doi:10.1021/jm030916r (Uppsala University, 2004).
